Results taken from PMC3090455 (Analytical biochemistry, 2011).
Blank lines part the entries; values can stand above or below the molecule they belong to.

Tests used:
rat mEH [1] = target: T1, rat mEH (Rattus norvegicus, UniProt P07687); assay: High throughput screening end-point assay with 11, rat mEH; type: biochemical; conditions: [I] 10 μM, [11] 25 μM, 30 min end-point, room temperature
T1 sequence (P07687 1-455): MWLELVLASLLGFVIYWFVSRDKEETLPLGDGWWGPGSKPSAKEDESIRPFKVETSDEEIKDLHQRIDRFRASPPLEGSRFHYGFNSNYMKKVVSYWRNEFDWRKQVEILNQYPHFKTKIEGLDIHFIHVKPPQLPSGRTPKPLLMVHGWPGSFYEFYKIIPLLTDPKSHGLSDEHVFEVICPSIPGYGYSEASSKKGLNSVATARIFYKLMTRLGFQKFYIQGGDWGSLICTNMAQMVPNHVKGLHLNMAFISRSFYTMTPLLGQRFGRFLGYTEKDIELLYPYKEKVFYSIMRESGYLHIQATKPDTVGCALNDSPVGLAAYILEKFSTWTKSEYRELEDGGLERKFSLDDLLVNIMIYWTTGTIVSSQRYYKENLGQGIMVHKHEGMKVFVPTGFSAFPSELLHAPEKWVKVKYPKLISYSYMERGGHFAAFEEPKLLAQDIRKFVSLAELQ
Summary of the method: (§1)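 End-point screen of a pesticide library at 10 μM final. Recombinant partially purified enzyme (human 1.6, rat 0.5 μg/mL final) in 100 mM Tris/HCl pH 8.5 with 0.1 mg/mL BSA, preincubated with compounds 5 min at 30°C. Substrate added to 25 μM, then 30 min at room temperature in the dark before fluorescence reading (ex 330/em 465 nm). Buffer-only background and full-activity control wells; duplicate averages.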

human mEH [2] = target: T2, human mEH (Homo sapiens, UniProt P07099); assay: High throughput screening end-point assay with 11, human mEH; type: biochemical; conditions: [I] 10 μM, [11] 25 μM, 30 min end-point, room temperature
T2 sequence (P07099 1-455): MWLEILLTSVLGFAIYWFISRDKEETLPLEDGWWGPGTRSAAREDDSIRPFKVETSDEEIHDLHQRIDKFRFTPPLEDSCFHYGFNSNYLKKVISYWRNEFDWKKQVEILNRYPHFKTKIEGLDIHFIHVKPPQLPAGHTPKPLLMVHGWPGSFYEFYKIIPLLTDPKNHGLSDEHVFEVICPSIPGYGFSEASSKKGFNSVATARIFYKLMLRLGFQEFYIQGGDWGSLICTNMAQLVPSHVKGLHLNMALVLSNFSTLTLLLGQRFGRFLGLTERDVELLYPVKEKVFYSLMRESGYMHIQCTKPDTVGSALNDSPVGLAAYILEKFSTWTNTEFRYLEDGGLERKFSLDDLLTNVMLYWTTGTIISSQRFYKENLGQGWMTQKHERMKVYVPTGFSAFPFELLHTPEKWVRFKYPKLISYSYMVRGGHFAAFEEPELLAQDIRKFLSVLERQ
Summary of the method: as §1

mEH [3] = assay: Retest of screening hits with cSO as substrate; type: biochemical; conditions: suggests false positive in fluorescent assay
mEH [4] = assay: Retest of screening hits in inhibition potency assay with 11; type: biochemical; conditions: 10 μM
Summary of the method: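 Hits from the library screen retested at 10 μM in the kinetic fluorescent format: 5 min preincubation with partially purified enzyme in Tris/HCl pH 8.5 with BSA at 30°C. Then 25 μM substrate, with 6-methoxy-2-naphthaldehyde monitored for 10 min.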

rat mEH [5] = target: T1, rat mEH; assay: Specific activity of rat mEH for absorbent/fluorescent substrates; type: biochemical; conditions: [S] 50 μM, pH 9.0, 37°C, 4-nitrophenyl substrates
Summary of the method: (§2)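 Partially purified recombinant enzyme (0.5–80 μg/mL final) in 100 mM Tris/HCl pH 9.0 with 0.1 mg/mL BSA, preincubated 5 min at 37°C. Substrate added at 50 μM final from 5 mM DMSO stock; buffer-only wells gave background. Read kinetically for 5 min: 4-nitrophenol at 450 nm, or fluorescence (coumarin ex 355/em 450; naphthaldehyde ex 330/em 465). Signals converted via standard curves (0.005–0.5 μM); 8 replicates.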

human mEH [6] = target: T2, human mEH; assay: Specific activity of human mEH for absorbent/fluorescent substrates; type: biochemical; conditions: [S] 50 μM, pH 9.0, 37°C, 4-nitrophenyl substrates
Summary of the method: as §2

Background = type: physicochemical; conditions: [S] 50 μM, Tris/HCl 100 mM pH 9.0, 0.1 mg/mL BSA, 37°C, 4-nitrophenol absorbance
Summary of the method: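 Enzyme-free control wells held Tris/HCl (100 mM, pH 9.0, 0.1 mg/mL BSA), preincubated 5 min at 37°C. Substrate was added from a 5 mM DMSO stock working solution to 50 μM final, and product was read kinetically for 5 min. Read-out was 4-nitrophenol absorbance at […] fluorescence (ex 355/em 450 or ex 330/em 465 nm). Signals were converted to molar amounts via 0.005–0.5 μM standard curves; 8 replicates.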

[7] = substrate: COc1ccc2cc(C(C#N)OC(=O)OCC3CO3)ccc2c1; assay: Kinetic constants determination, rat mEH; type: biochemical; conditions: other: Tris/HCl pH 9.0 100 mM, 0.1 mg/mL BSA, 37°C
[8] = substrate: COc1ccc2cc(C(C#N)OC(=O)OCC3CO3)ccc2c1; assay: Kinetic constants determination, human mEH; type: biochemical; conditions: other: Tris/HCl pH 9.0 100 mM, 0.1 mg/mL BSA, 37°C

Molecule: CC(C)[C@H](C(=O)O[C@H](C#N)c1cccc(Oc2ccccc2)c1)c1ccc(Cl)cc1 [Asana]
inhibition of rat mEH in library screen (rat mEH [1]): significant inhibition
inhibition of human mEH in library screen (human mEH [2]): significant inhibition
mEH inhibition with cSO as substrate (mEH [3]): no inhibition was observed
mEH inhibition on retest with 11 in the inhibition potency assay (mEH [4]): confirmed mEH inhibition

Molecule: Brc1ccc(Oc2ccc(Br)cc2Br)c(Br)c1 [BDE47]
inhibition of rat mEH in library screen (rat mEH [1]): significant inhibition
inhibition of human mEH in library screen (human mEH [2]): significant inhibition
mEH inhibition with cSO as substrate (mEH [3]): no inhibition was observed
mEH inhibition on retest with 11 in the inhibition potency assay (mEH [4]): confirmed mEH inhibition

Rat mEH S/B (signal to background ratio) (rat mEH [5]): 5
Rat mEH S/N (signal to noise ratio) (rat mEH [5]): 32
Rat mEH Spec. act. (rat mEH [5]): 29 ± 2 nmol/min/mg
Rat mEH Z' (screening window coefficient) (rat mEH [5]): 0.67
Human mEH S/B (signal to background ratio) (human mEH [6]): 3
Human mEH S/N (signal to noise ratio) (human mEH [6]): 53
Human mEH Spec. act. (human mEH [6]): 51 ± 2 nmol/min/mg
Human mEH Z' (screening window coefficient) (human mEH [6]): 0.82
background hydrolysis (Background): 0.31 ± 0.02 nmol/min
Molecule: O=C(OCC1CO1)Oc1ccc([N+](=O)[O-])cc1 (stereo not drawn) [compound 6, 4-Nitrophenyl (oxiran-2-yl)methyl carbonate]

Molecule: Oc1cc(Cl)ccc1Oc1ccc(Cl)cc1Cl [triclosan]
inhibition of rat mEH in library screen (rat mEH [1]): significant inhibition
inhibition of human mEH in library screen (human mEH [2]): significant inhibition
mEH inhibition with cSO as substrate (mEH [3]): no inhibition was observed
mEH inhibition on retest with 11 in the inhibition potency assay (mEH [4]): confirmed mEH inhibition

B1: rat mEH (Rattus norvegicus) (protein)
chain: T1 sequence (P07687 1-455)
Km [7]: 2.3 ± 0.4 µM
Vmax [7]: 0.089 µmol/min/mg
Vmax/Km [7]: 40000 µL/min/mg

B2: human mEH (Homo sapiens) (protein)
chain: T2 sequence (P07099 1-455)
Km [8]: 3.8 ± 0.6 µM
Vmax [8]: 0.042 µmol/min/mg
Vmax/Km [8]: 11000 µL/min/mg
